Measured values reported in ChEMBL document CHEMBL1212770, “Molecular and biochemical characterization of the natural chromosome-encoded class A beta-lactamase from Pseudomonas luteola” (Antimicrob Agents Chemother, 2010).
Converted amounts (≈) assume the structure as drawn. The source made the active and inactive calls. The calls are words filed in the database; no cut-off is given here.

Columns and labels:
Pseudomonas luteola [1] = test: Antimicrobial activity against Pseudomonas luteola LAM expressing blaLUT-1 by Etest method; type: functional
Pseudomonas luteola [2] = test: Antimicrobial activity against Pseudomonas luteola expressing blaLUT-2 to blaLUT-6 by Etest method; type: functional
Escherichia coli [3] = test: Antimicrobial activity against Escherichia coli DH10B transfected with pBK-L3 expressing blaLUT-1 by Etest method; type: functional; conditions: K-12 DH10B
Escherichia coli [4] = test: Antimicrobial activity against Escherichia coli DH10B by Etest method; type: functional; conditions: K-12 DH10B
Pseudomonas luteola [5] = test: Antimicrobial activity against Pseudomonas luteola LAM expressing blaLUT-1 by Etest method in presence of 4 ug/ml clavulanic acid; type: functional
Pseudomonas luteola [6] = test: Antimicrobial activity against Pseudomonas luteola expressing blaLUT-2 to blaLUT-6 by Etest method in presence of 4 ug/ml clavulanic acid; type: functional
Escherichia coli [7] = test: Antimicrobial activity against Escherichia coli DH10B by Etest method in presence of 4 ug/ml clavulanic acid; type: functional; conditions: K-12 DH10B
Escherichia coli [8] = test: microbe, parasite or virus in culture; conditions: K-12 DH10B
Pseudomonas luteola [9] = test: Antimicrobial activity against Pseudomonas luteola by Etest method; type: functional
Pseudomonas luteola [10] = test: Antimicrobial activity against Pseudomonas luteola by disk diffusion method; type: functional
How it was run: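 Disk diffusion panel of 32 antimicrobial drugs tested on P. luteola clinical isolates and the type strain. Isolates were identified by API-20 NE and by sequencing of PCR-amplified rrs and rpoB.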

Pseudomonas luteola [11] = test: Antimicrobial activity against Pseudomonas luteola LAM expressing blaLUT-1 by Etest method in presence of 4 ug/ml Tazobactam; type: functional
Pseudomonas luteola [12] = test: Antimicrobial activity against Pseudomonas luteola expressing blaLUT-2 to blaLUT-6 by Etest method in presence of 4 ug/ml Tazobactam; type: functional
Escherichia coli [13] = test: Antimicrobial activity against Escherichia coli DH10B transfected with pBK-L3 expressing blaLUT-1 by Etest method in presence of 4 ug/ml Tazobactam; type: functional; conditions: K-12 DH10B
Escherichia coli [14] = test: Antimicrobial activity against Escherichia coli DH10B by Etest method in presence of 4 ug/ml Tazobactam; type: functional; conditions: K-12 DH10B
Pseudomonas luteola [15] = test: Antimicrobial activity against Pseudomonas luteola LAM expressing blaLUT-1 by Etest method in presence of 2 ug/ml clavulanic acid; type: functional
Pseudomonas luteola [16] = test: Antimicrobial activity against Pseudomonas luteola expressing blaLUT-2 to blaLUT-6 by Etest method in presence of 2 ug/ml clavulanic acid; type: functional
Escherichia coli [17] = test: Antimicrobial activity against Escherichia coli DH10B transfected with pBK-L3 expressing blaLUT-1 by Etest method in presence of 2 ug/ml clavulanic acid; type: functional; conditions: K-12 DH10B
Escherichia coli [18] = test: Antimicrobial activity against Escherichia coli DH10B by Etest method in presence of 2 ug/ml clavulanic acid; type: functional; conditions: K-12 DH10B
[19] = substrate: CC(=O)OCC1=C(C(=O)O)N2C(=O)[C@@H](NC(=O)Cc3cccs3)[C@H]2SC1; test: (§1) Activity of Pseudomonas luteola LAM Beta-lactamase LUT-1
How it was run: (§2)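 LUT-1 was purified from E. coli DH5α(pBK-L3) grown for 18 h at 37°C in 2× yeast-tryptone broth with kanamycin 20 μg/ml and amoxicillin 32 μg/ml. Purification used Q Sepharose ion exchange, then Superose 12 gel filtration, with purity checked by SDS-PAGE. Km and kcat were determined by a computerized microacidimetric method, each three times, with coefficients of variation not exceeding 15%.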

[20] = substrate: CC(C)(O/N=C(\C(=O)N[C@@H]1C(=O)N2C(C(=O)[O-])=C(C[n+]3ccccc3)CS[C@H]12)c1csc(N)n1)C(=O)O; test: as §1; how it was run: as §2
[21] = substrate: CC1(C)S[C@@H]2[C@H](NC(=O)Cc3ccccc3)C(=O)N2[C@H]1C(=O)O; test: as §1; how it was run: as §2
[22] = substrate: CC1(C)S[C@@H]2[C@H](NC(=O)[C@H](C(=O)O)c3ccsc3)C(=O)N2[C@H]1C(=O)O; test: as §1; how it was run: as §2
[23] = substrate: CC1(C)S[C@@H]2[C@H](NC(=O)[C@H](N)c3ccc(O)cc3)C(=O)N2[C@H]1C(=O)O; test: as §1; how it was run: as §2
[24] = substrate: CCN1CCN(C(=O)N[C@@H](C(=O)N[C@@H]2C(=O)N3[C@@H]2SC(C)(C)[C@@H]3C(=O)O)c2ccccc2)C(=O)C1=O; test: as §1; how it was run: as §2
[25] = substrate: CO/N=C(\C(=O)N[C@@H]1C(=O)N2C(C(=O)O)=C(COC(C)=O)CS[C@H]12)c1csc(N)n1; test: as §1; how it was run: as §2
[26] = substrate: CO/N=C(\C(=O)N[C@@H]1C(=O)N2C(C(=O)O)=C(COC(N)=O)CS[C@H]12)c1ccco1; test: as §1; how it was run: as §2
[27] = substrate: C[C@H]1[C@H](NC(=O)/C(=N\OC(C)(C)C(=O)O)c2csc(N)n2)C(=O)N1S(=O)(=O)O; test: as §1; how it was run: as §2
[28] = substrate: CC(=O)OCC1=C(C(=O)O)N2C(=O)[C@@H](NC(=O)Cc3cccs3)[C@H]2SC1; test: (§3) Ratio of kcat/Km for Pseudomonas luteola LAM Beta-lactamase LUT-1; how it was run: as §2
[29] = substrate: CC(C)(O/N=C(\C(=O)N[C@@H]1C(=O)N2C(C(=O)[O-])=C(C[n+]3ccccc3)CS[C@H]12)c1csc(N)n1)C(=O)O; test: as §3; how it was run: as §2
[30] = substrate: CC1(C)S[C@@H]2[C@H](NC(=O)Cc3ccccc3)C(=O)N2[C@H]1C(=O)O; test: as §3; how it was run: as §2
[31] = substrate: CC1(C)S[C@@H]2[C@H](NC(=O)[C@H](C(=O)O)c3ccsc3)C(=O)N2[C@H]1C(=O)O; test: as §3; how it was run: as §2
[32] = substrate: CC1(C)S[C@@H]2[C@H](NC(=O)[C@H](N)c3ccc(O)cc3)C(=O)N2[C@H]1C(=O)O; test: as §3; how it was run: as §2
[33] = substrate: CCN1CCN(C(=O)N[C@@H](C(=O)N[C@@H]2C(=O)N3[C@@H]2SC(C)(C)[C@@H]3C(=O)O)c2ccccc2)C(=O)C1=O; test: as §3; how it was run: as §2
[34] = substrate: CO/N=C(\C(=O)N[C@@H]1C(=O)N2C(C(=O)O)=C(COC(C)=O)CS[C@H]12)c1csc(N)n1; test: as §3; how it was run: as §2
[35] = substrate: CO/N=C(\C(=O)N[C@@H]1C(=O)N2C(C(=O)O)=C(COC(N)=O)CS[C@H]12)c1ccco1; test: as §3; how it was run: as §2
[36] = substrate: C[C@H]1[C@H](NC(=O)/C(=N\OC(C)(C)C(=O)O)c2csc(N)n2)C(=O)N1S(=O)(=O)O; test: as §3; how it was run: as §2

CC(C)(O/N=C(\C(=O)N[C@@H]1C(=O)N2C(C(=O)[O-])=C(C[n+]3ccccc3)CS[C@H]12)c1csc(N)n1)C(=O)O [CEFTAZIDIME]
MIC (Pseudomonas luteola [1]): 0.5 µg/mL (≈ 0.915 µM) | MIC (Pseudomonas luteola [2]): 0.5 µg/mL (≈ 0.915 µM) | MIC (Escherichia coli [3]): 1 µg/mL (≈ 1.83 µM) | MIC (Escherichia coli [4]): 0.125 µg/mL (≈ 0.229 µM) | MIC (Pseudomonas luteola [5]): 0.25 µg/mL | MIC (Pseudomonas luteola [6]): 0.25 µg/mL | MIC (Escherichia coli [7]): 0.25 µg/mL | MIC (Escherichia coli [8]): 0.5 µg/mL (≈ 0.915 µM)

CC(=O)OCC1=C(C(=O)O)N2C(=O)[C@@H](NC(=O)Cc3cccs3)[C@H]2SC1 [CEPHALOTHIN]
MIC (Pseudomonas luteola [1]): 64 µg/mL (≈ 161 µM) | MIC (Pseudomonas luteola [2]): 128 µg/mL (≈ 323 µM) | MIC (Escherichia coli [3]): 32 µg/mL (≈ 80.7 µM) | MIC (Escherichia coli [4]): 4 µg/mL (≈ 10.1 µM)

O=C(O)c1cn(C2CC2)c2cc(N3CCNCC3)c(F)cc2c1=O [CIPROFLOXACIN]
MIC (Pseudomonas luteola [9]): 0.032 µg/mL (≈ 0.0966 µM)

C[C@@H](O)[C@H]1C(=O)N2C(C(=O)O)=C(SCCNC=N)C[C@H]12 [IMIPENEM ANHYDROUS]
MIC (Pseudomonas luteola [1]): 0.25 µg/mL (≈ 0.835 µM) | MIC (Pseudomonas luteola [2]): 0.25 µg/mL (≈ 0.835 µM)

CCn1cc(C(=O)O)c(=O)c2ccc(C)nc21 [NALIDIXIC ACID]
Activity (Pseudomonas luteola [10]): inactive | MIC (Pseudomonas luteola [9]): 16 µg/mL (≈ 68.9 µM)

CCN1CCN(C(=O)N[C@@H](C(=O)N[C@@H]2C(=O)N3[C@@H]2SC(C)(C)[C@@H]3C(=O)O)c2ccccc2)C(=O)C1=O [PIPERACILLIN]
MIC (Pseudomonas luteola [1]): 2 µg/mL (≈ 3.86 µM) | MIC (Pseudomonas luteola [2]): 2 µg/mL (≈ 3.86 µM) | MIC (Escherichia coli [3]): 8 µg/mL (≈ 15.5 µM) | MIC (Escherichia coli [4]): 1 µg/mL (≈ 1.93 µM) | MIC (Pseudomonas luteola [11]): 1 µg/mL | MIC (Pseudomonas luteola [12]): 1 µg/mL | MIC (Escherichia coli [13]): 1 µg/mL | MIC (Escherichia coli [14]): 1 µg/mL

CC1(C)S[C@@H]2[C@H](NC(=O)[C@H](C(=O)O)c3ccsc3)C(=O)N2[C@H]1C(=O)O [TICARCILLIN]
MIC (Pseudomonas luteola [1]): 8 µg/mL (≈ 20.8 µM) | MIC (Pseudomonas luteola [2]): 8 µg/mL (≈ 20.8 µM) | MIC (Escherichia coli [3]): 256 µg/mL (≈ 666 µM) | MIC (Escherichia coli [4]): 2 µg/mL (≈ 5.2 µM) | MIC (Pseudomonas luteola [15]): 4 µg/mL | MIC (Pseudomonas luteola [16]): 2 µg/mL | MIC (Escherichia coli [17]): 16 µg/mL | MIC (Escherichia coli [18]): 2 µg/mL

B1: Beta-lactamase (Pseudomonas luteola), Q670S6 (protein)
chain: MNVILNRRTFLLASAVVSASYSLGTLAGANRDDASFQDRLAKLEQQLNGRLGVCAIDTANGAQLGYRANERFAMNSTFKVMLASAFLARSQDEPGLLEERLTYTRADLVTYSPVTEKHVSTGMTVAELCAAGIQYSDNTAANVLMKKLGGPEAVTAFARSIGDTHFRLDRWETELNSAIPGDPRDTSTPQAMAMSLQRLALGDMLAADKQHQLQAWLKGNTTGGKRIRAGVPAGWQVGDKTGTGDYGSANDVAILWPPRRAPVVLALYSALENQQAEARNDVLADAARIVAEWVTG
Km [19]: 21 µM | kcat [19]: 543 s⁻¹ | Km [20]: 35 µM | kcat [20]: 1.3 s⁻¹ | Km [21]: 8 µM | kcat [21]: 31 s⁻¹ | Km [22]: 14 µM | kcat [22]: 5 s⁻¹ | Km [23]: 20 µM | kcat [23]: 21 s⁻¹ | Km [24]: 7 µM | kcat [24]: 8 s⁻¹ | Km [25]: 86 µM | kcat [25]: 452 s⁻¹ | Km [26]: 24 µM | kcat [26]: 286 s⁻¹ | Km [27]: 40 µM | kcat [27]: 1.5 s⁻¹ | kcat/Km [28]: 25.9 s⁻¹ µM⁻¹ | kcat/Km [29]: 0.04 s⁻¹ µM⁻¹ | kcat/Km [30]: 3.87 s⁻¹ µM⁻¹ | kcat/Km [31]: 0.36 s⁻¹ µM⁻¹ | kcat/Km [32]: 1.05 s⁻¹ µM⁻¹ | kcat/Km [33]: 1.14 s⁻¹ µM⁻¹ | kcat/Km [34]: 5.25 s⁻¹ µM⁻¹ | kcat/Km [35]: 11.9 s⁻¹ µM⁻¹ | kcat/Km [36]: 0.04 s⁻¹ µM⁻¹
